Converted amounts (≈) assume the structure as drawn.
The compounds below were run on LoVo (assay: In vitro cytotoxicity on human colon adenocarcinoma (LoVo ) tumor cell line.).
Type: functional, cell-based
In the case of `CN(C)CCn1nc2c3c(c(NCCN4CCOCC4)ccc31)C(=O)c1ccncc1-2`, the IC50 is reported as 1.35 µg/mL (≈ 3.21 µM). `CN(C)CCCn1nc2c3c(c(NCCNCCO)ccc31)C(=O)c1ccncc1-2` was tested, and the IC50 was 0.3 µg/mL (≈ 0.734 µM). For `CN(C)CCn1nc2c3c(c(NCCN(CCO)CCO)ccc31)C(=O)c1ccncc1-2`, the IC50 was 2.13 µg/mL (≈ 4.86 µM). For `NCCn1nc2c3c(c(NCCN(CCO)CCO)ccc31)C(=O)c1ccncc1-2`, the IC50 was 46.4 µg/mL (≈ 113 µM). In the case of `CCN(CC)CCNc1ccc2c3c(nn2CCN)-c2cnccc2C(=O)c13`, the IC50 is reported as 0.52 µg/mL (≈ 1.37 µM). Compound `CN(C)CCNc1ccc2c3c(nn2CCO)-c2cnccc2C(=O)c13` has an IC50 of 18.5 µg/mL (≈ 52.6 µM). `CN(C)CCn1nc2c3c(c(NCCN(C)CCO)ccc31)C(=O)c1ccncc1-2` showed an IC50 of 0.049 µg/mL (≈ 0.12 µM). `NCCNc1ccc2c3c(nn2CCNCCO)-c2cnccc2C(=O)c13` gave an IC50 of 2.17 µg/mL (≈ 5.92 µM).

These compounds were tested on MX1 (assay: In vivo antitumor activity was measured on MX-1 human mammary carcinoma cells. TWI%=tumor weight inhibition. Optimal dose 20 mg/kg/day.).
Type: functional
`NCCNc1ccc2c3c(nn2CCNCCO)-c2cnccc2C(=O)c13` gave a TWI of 74%.

These compounds were tested on MX1 (assay: In vivo antitumor activity was measured on MX-1 human mammary carcinoma cells. TWI%=tumor weight inhibition. Optimal dose 27 mg/kg/day.).
Type: functional
Compound `CN(C)CCn1nc2c3c(c(NCCN4CCOCC4)ccc31)C(=O)c1ccncc1-2` has a TWI of 48%.

The compounds below were run on MX1 (assay: In vivo antitumor activity was measured on MX-1 human mammary carcinoma cells. TWI%=tumor weight inhibition. Optimal dose 40 mg/kg/day.).
Type: functional
Compound `CCN(CC)CCNc1ccc2c3c(nn2CCN)-c2cnccc2C(=O)c13` has a TWI of 51%.

These compounds were tested on MX1 (assay: In vivo antitumor activity was measured on MX-1 human mammary carcinoma cells. TWI%=tumor weight inhibition. Optimal dose 10 mg/kg/day.).
Type: functional
Compound `CN(C)CCCn1nc2c3c(c(NCCNCCO)ccc31)C(=O)c1ccncc1-2` has a TWI of 98%.

Each compound was assayed on MX1 (assay: In vivo antitumor activity was measured on MX-1 human mammary carcinoma cells. TWI%=tumor weight inhibition. Optimal dose 150 mg/kg/day.).
Type: functional
In the case of `NCCn1nc2c3c(c(NCCN(CCO)CCO)ccc31)C(=O)c1ccncc1-2`, the TWI is reported as 50%.

These compounds were tested on MX1 (assay: In vivo antitumor activity was measured on MX-1 human mammary carcinoma cells. TWI%=tumor weight inhibition. Optimal dose 90 mg/kg/day.).
Type: functional
Work on `CN(C)CCn1nc2c3c(c(NCCN(CCO)CCO)ccc31)C(=O)c1ccncc1-2` yielded a TWI of 97%. Work on `CN(C)CCNc1ccc2c3c(nn2CCO)-c2cnccc2C(=O)c13` yielded a TWI of 16%.

The compounds below were run on P388 (assay: In vivo antitumor activity was measured on systemic P388 murine leukemia cells. Maximum tested dose 40 mg/kg/day.).
Type: functional, Mus musculus
Summary of the method: (§1)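 CD2F1 male mice given 10⁶ P388 leukemia cells iv (day 0); drug given iv on days 1, 4 and 7. Survival expressed as T/C% = median survival time of treated / median survival of controls × 100, reported at optimal dose (mg/kg/day) or maximum tested dose.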
`CN(C)CCn1nc2c3c(c(NCCN(CCO)CCO)ccc31)C(=O)c1ccncc1-2` showed a T/C of 175%. `CN(C)CCNc1ccc2c3c(nn2CCO)-c2cnccc2C(=O)c13` showed a T/C of 112%.

Each compound was assayed on P388 (assay: not given).
Type: functional, Mus musculus
Work on `CN(C)CCn1nc2c3c(c(NCCN(C)CCO)ccc31)C(=O)c1ccncc1-2` yielded a T/C of 280%. In the case of `NCCNc1ccc2c3c(nn2CCNCCO)-c2cnccc2C(=O)c13`, the T/C is reported as 175%.

The compounds below were run on P388 (assay: In vivo antitumor activity was measured on systemic P388 murine leukemia cells. Optimal dose 24 mg/kg/day.).
Type: functional, Mus musculus
Summary of the method: as §1
`CN(C)CCn1nc2c3c(c(NCCN4CCOCC4)ccc31)C(=O)c1ccncc1-2` showed a T/C of 256%.

These compounds were tested on P388 (assay: In vivo antitumor activity was measured on systemic P388 murine leukemia cells. Optimal dose 7.5 mg/kg/day.).
Type: functional, Mus musculus
Summary of the method: as §1
`CN(C)CCCn1nc2c3c(c(NCCNCCO)ccc31)C(=O)c1ccncc1-2` showed a T/C of 166%. With `NCCn1nc2c3c(c(NCCN(CCO)CCO)ccc31)C(=O)c1ccncc1-2` the T/C was 194%.

The compounds below were run on P388 (assay: In vivo antitumor activity was measured on systemic P388 murine leukemia cells. Maximum tested dose 12 mg/kg/day.).
Type: functional, Mus musculus
Summary of the method: as §1
For `CCN(CC)CCNc1ccc2c3c(nn2CCN)-c2cnccc2C(=O)c13`, the T/C was 147%.

What follows are compounds tested on LoVo (assay: Resistance index measured as the ratio of IC50 of LoVo/Dx cell line to that of LoVo cell line.).
Type: functional, Homo sapiens
Compound `CN(C)CCn1nc2c3c(c(NCCN4CCOCC4)ccc31)C(=O)c1ccncc1-2` has an RI of 2.7. For `CN(C)CCCn1nc2c3c(c(NCCNCCO)ccc31)C(=O)c1ccncc1-2`, the RI was 300. Work on `CN(C)CCn1nc2c3c(c(NCCN(CCO)CCO)ccc31)C(=O)c1ccncc1-2` yielded an RI greater than 47. In the case of `NCCn1nc2c3c(c(NCCN(CCO)CCO)ccc31)C(=O)c1ccncc1-2`, the RI is reported as 2.1. `CCN(CC)CCNc1ccc2c3c(nn2CCN)-c2cnccc2C(=O)c13` showed an RI of 30. Work on `CN(C)CCNc1ccc2c3c(nn2CCO)-c2cnccc2C(=O)c13` yielded an RI greater than 5.4. `CN(C)CCn1nc2c3c(c(NCCN(C)CCO)ccc31)C(=O)c1ccncc1-2` showed an RI of 31.6. For `NCCNc1ccc2c3c(nn2CCNCCO)-c2cnccc2C(=O)c13`, the RI was greater than 46.

What follows are compounds tested on MX1 (assay: In vivo antitumor activity was measured on MX-1 human mammary carcinoma cells. TWI%=tumor weight inhibition. Optimal dose 12 mg/kg/day.).
Type: functional
Work on `CN(C)CCn1nc2c3c(c(NCCN(C)CCO)ccc31)C(=O)c1ccncc1-2` yielded a TWI of 75%.

The compounds below were run on LoVo/Dx (Homo sapiens) (assay: cells).
`CN(C)CCn1nc2c3c(c(NCCN4CCOCC4)ccc31)C(=O)c1ccncc1-2` showed an IC50 of 3.63 µg/mL (≈ 8.63 µM). `CN(C)CCCn1nc2c3c(c(NCCNCCO)ccc31)C(=O)c1ccncc1-2` showed an IC50 of 90 µg/mL (≈ 220 µM). For `CN(C)CCn1nc2c3c(c(NCCN(CCO)CCO)ccc31)C(=O)c1ccncc1-2`, the IC50 was greater than 100 µg/mL. For `NCCn1nc2c3c(c(NCCN(CCO)CCO)ccc31)C(=O)c1ccncc1-2`, the IC50 was greater than 100 µg/mL. In the case of `CCN(CC)CCNc1ccc2c3c(nn2CCN)-c2cnccc2C(=O)c13`, the IC50 is reported as 15.7 µg/mL (≈ 41.5 µM). In the case of `CN(C)CCNc1ccc2c3c(nn2CCO)-c2cnccc2C(=O)c13`, the IC50 is reported as greater than 100 µg/mL. Work on `CN(C)CCn1nc2c3c(c(NCCN(C)CCO)ccc31)C(=O)c1ccncc1-2` yielded an IC50 of 1.55 µg/mL (≈ 3.79 µM). In the case of `NCCNc1ccc2c3c(nn2CCNCCO)-c2cnccc2C(=O)c13`, the IC50 is reported as greater than 100 µg/mL.

Reference: ChEMBL document CHEMBL1131450, “Synthesis and antitumor evaluation of 2,5-disubstituted-indazolo[4, 3-gh]isoquinolin-6(2H)-ones (9-aza-anthrapyrazoles)” (J Med Chem, 1998)
